# Experimental data reported in ChEMBL document CHEMBL1125687, “5-Lipoxygenase inhibitors: the synthesis and structure-activity relationships of a series of 1-phenyl-3-pyrazolidinones” (J Med Chem, 1991).
# Key:
# [1] = Partition coefficient (logP); format: physicochemical; conditions: octanol/water
# [2] = target: T1, Polyunsaturated fatty acid 5-lipoxygenase (Rattus norvegicus, UniProt P12527); assay: In vitro inhibition of rat 5-Lipoxygenase
# T1 sequence (P12527 whole entry): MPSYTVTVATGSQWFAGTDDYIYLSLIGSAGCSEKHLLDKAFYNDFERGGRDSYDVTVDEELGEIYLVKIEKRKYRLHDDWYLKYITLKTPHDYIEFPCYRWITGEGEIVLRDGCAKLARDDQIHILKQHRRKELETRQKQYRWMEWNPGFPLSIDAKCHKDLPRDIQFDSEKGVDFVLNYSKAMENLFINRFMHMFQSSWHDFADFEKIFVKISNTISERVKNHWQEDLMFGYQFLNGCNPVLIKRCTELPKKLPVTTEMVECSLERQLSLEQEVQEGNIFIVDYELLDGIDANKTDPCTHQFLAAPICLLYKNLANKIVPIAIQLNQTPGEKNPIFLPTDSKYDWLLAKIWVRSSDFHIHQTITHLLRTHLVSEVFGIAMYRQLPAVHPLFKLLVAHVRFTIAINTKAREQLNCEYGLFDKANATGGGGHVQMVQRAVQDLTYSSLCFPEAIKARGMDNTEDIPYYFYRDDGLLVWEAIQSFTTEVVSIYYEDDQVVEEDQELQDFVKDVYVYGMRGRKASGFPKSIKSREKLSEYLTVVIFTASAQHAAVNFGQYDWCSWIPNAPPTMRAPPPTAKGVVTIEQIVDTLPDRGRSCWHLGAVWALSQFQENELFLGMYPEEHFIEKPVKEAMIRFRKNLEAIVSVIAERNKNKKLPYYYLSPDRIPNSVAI
# How it was run: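 Broken-cell assay: homogenized rat basophilic RBL-1 cells preincubated 5 min at 37 °C with compound or vehicle, then given [14C]arachidonic acid. A chloroform extract was run on TLC, and LTB4 and 5-HETE were quantified by radiochromatographic scanning.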
# [3] = target: T2, Polyunsaturated fatty acid 5-lipoxygenase (Rattus norvegicus) (UniProt P12527); assay: Compound was evaluated for the inhibition of 5-Lipoxygenase (5-LO) ex vivo; format: functional
# T2 sequence (whole entry): T1 sequence (P12527 whole entry)
# How it was run: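 Rats received 0.25% (w/v) carrageenan to induce pleural inflammation. After 3 h, compound or vehicle was given orally, and rats were killed 1 h later. Pleural exudate cells (>95% neutrophils) were stimulated with A23187 for 15 min and stopped with acetonitrile/methanol. After 30 min extraction at room temperature, samples were centrifuged and LTB₄ measured by reverse-phase HPLC. ED₅₀ with 95% confidence limits came from linear dose-response portions, ≥5 animals per dose.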
# [4] = test system: Cavia porcellus; assay: Compound was evaluated for the inhibition of leukotriene-mediated bronchoconstriction in guinea pig (in vivo); format: functional; conditions: Lung
# How it was run: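 Guinea pigs were immunized with ovalbumin 1 mg plus alum 3 mg and used two weeks later, anesthetized and mechanically ventilated with tracheal pressure monitored. Pretreatment iv: naproxen 10 mg/kg, pyrilamine 3 mg/kg, propranolol 0.1 mg/kg. Compound or vehicle was given orally 1 h before iv ovalbumin challenge (0.3 mg/kg). Percent inhibition was taken from the maximum tracheal pressure rise within 20 min. ED50 with 95% confidence limits came from linear dose-response portions, n≥8 per dose.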
# [5] = target: T2, Polyunsaturated fatty acid 5-lipoxygenase (Rattus norvegicus); assay: Compound was evaluated for the inhibition of 5-Lipoxygenase (5-LO) in vitro at 1 uM
# [6] = target: T2, Polyunsaturated fatty acid 5-lipoxygenase (Rattus norvegicus); conditions: at 1 µM
SMILES,logP [1],IC50 [2] [nM],other results
COCCC1CN(c2ccc(OC)cc2)NC1=O (stereo unspecified),0.45,1460,–
COCCC1CN(c2ccccc2)NC1=O (stereo in doubt; 1f) [listing 1 of 2 here],–,–,ED50 [3]: 43 mg/kg
O=C1NN(c2ccccc2)CC1SCc1ccccc1 (stereo unspecified),3.63,180,–
COCCOCC1CN(c2ccccc2)NC1=O (stereo unspecified),0.955,520,–
COCCC1CN(c2ccccc2)NC1=O (stereo in doubt; 1f (-)),–,10300,–
NC1=NN(c2cccc(C(F)(F)F)c2)CC1 [BW-755C],–,–,ED50 [4]: 300 mg/kg; ED50 [3]: > 300 mg/kg
COCCC1CN(c2ccc(OCc3ccccc3)cc2)NC1=O (stereo unspecified),2.22,500,–
O=C1CCN(c2ccccc2)N1 [PHENIDONE],0.893,–,ED50 [4]: 69 mg/kg; ED50 [3]: 16 mg/kg
O=C1NN(c2ccccc2)CC1Sc1ccccn1 (stereo unspecified),2.16,120,–
CCOCC1CN(c2ccccc2)NC1=O (stereo unspecified),1.42,280,–
COCc1cn(-c2ccccc2)[nH]c1=O,–,> 1000,–
COCCC1CN(c2ccc(Cl)cc2)NC1=O (stereo unspecified),1.24,250,–
CC(=O)NN(C)c1ccccc1,–,–,inhibition [5]: < 20%
COCC1CN(c2ccccc2)NC1=O (stereo unspecified),0.891,590,ED50 [4]: 25 mg/kg; ED50 [3]: 29 mg/kg
CC(C)(O)C1CN(c2ccccc2)NC1=O (stereo unspecified),–,> 1000,inhibition [6]: 35%
COCC1(C)CN(c2ccccc2)NC1=O (stereo unspecified),1.41,670,–
CSC1CN(c2ccccc2)NC1=O (stereo unspecified),1.97,320,–
CCCOCC1CN(c2ccccc2)NC1=O (stereo unspecified),1.95,260,–

SMILES,logP [1],IC50 [2] [nM],other results
COCCC1C(=O)NN(c2ccccc2)C1(C)C (stereo unspecified),–,> 1000,inhibition [6]: < 20%
CCOCCC1CN(c2ccccc2)NC1=O (stereo unspecified),1.06,150,–
COCC1CN(c2ccccc2)N(C)C1=O (stereo unspecified),–,> 1000,inhibition [6]: < 20%
COCCC1CN(c2cccc(C(F)(F)F)c2)NC1=O (stereo unspecified),1.41,220,–
O=C1CCCN(c2ccccc2)N1,1.45,530,–
COCCC1CN(c2ccc(Cl)c(Cl)c2)NC1=O (stereo unspecified),1.96,190,–
COCCC1CN(c2ccc(O)cc2)NC1=O (stereo unspecified),-0.14,5130,–
COCCC1CN(c2ccccc2)NC1=O (stereo in doubt; 1f) [listing 2 of 2 here],0.53,480,ED50 [4]: 62 mg/kg
COCCC1CCN(c2ccccc2)NC1=O (stereo unspecified),1.09,440,–
CN(C)CCC1CN(c2ccccc2)NC1=O (stereo unspecified),–,> 1000,inhibition [5]: < 20%
COCCC1CN(c2ccc(C)cc2)NC1=O (stereo unspecified),1.03,–,–
O=C1NN(c2ccccc2)CC1Cc1cccs1 (stereo unspecified),2.48,140,–
O=C1NN(c2ccccc2)CC1CCO (stereo unspecified),–,> 1000,inhibition [6]: 35%
"COCCC1CN(c2ccccc2)NC1=O (single isomer, unassigned; (+))",–,350,–
COCCC1C(=O)NN(c2ccccc2)C1C (stereo unspecified),1.05,500,–
O=C1NN(c2ccccc2)CC1C(O)(c1ccccc1)c1ccccc1 (stereo unspecified),–,< 1000,–
COCCc1cn(-c2ccccc2)[nH]c1=O,–,> 1000,inhibition [6]: 35%
CCSC1CN(c2ccccc2)NC1=O (stereo unspecified),2.5,60,ED50 [4]: 92 mg/kg; ED50 [3]: 95 mg/kg
